Assay outcomes from PubChem.
A selection: hits, their analogues and other compounds. The true share with any hit is near 4.9%.
STAT1 activator: STAT1 signaling activation | NIH 3T3 STAT1-luciferase reporter, IFN-gamma, luminescence; 100% = IFN-gamma alone, no compound | activation (% of control), % at 5.5 µM | 200,000 tested, 2.6% active;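 active = activation above the screen-wide mean activation plus 3 SD, cut at about 130% in these data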;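 also: raw ratio to IFN-gamma control signal so 100% means no change and 0% no light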
NF-kB neuron act: compounds increasing NF-kB expression in human neuronal cells | NF-kB reporter expression; active compounds read high | fold change at 12.5 µM | 190,000 tested, 1.6% active | AID 1239; in the data active = fold change above about 3.3
STAT3 inh: STAT3 signaling inhibition; inhibition, % at 5.5 µM; 190,000 tested, 0.89% active; U3A cells, IL-6 STAT3-luciferase reporter, luminescence; host cell line lacks STAT1;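 active = inhibition above the mean inhibition across all screened compounds plus 3 SD, cut at about 44% in these data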;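 also: 0% = DMSO only wells and 100% = 100 µM nifuroxazide control wells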
STAT1 inh: reduces IFN-gamma driven STAT1 reporter signal. inhibition, % at 5.5 µM. 200,000 tested, 0.35% active. AID 920. NIH 3T3 STAT1-luciferase reporter, luminescence;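 active = inhibition above a set limit, the mean inhibition across all tested compounds plus 3 SD, cut at about 34% in these data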;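 also: 0% = IFN-gamma with DMSO and 100% = IFN-gamma with 300 µM nifuroxazide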
APP 5'UTR act: activates APP 5'UTR luciferase reporter; SH-SY5Y APP 5'UTR luciferase reporter, luminescence; zero percent = DMSO vehicle wells; activation, % at 2 µM; 190,000 tested, 1% active;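 active = activation above a set limit, based on mean plus 3 SD of controls, cut at about 140% in these data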
STAT3 activator: increases IL-6 driven STAT3 reporter signal; 190,000 tested, 0.91% active; AID 871; U3A cells, IL-6 STAT3-luciferase reporter, luminescence; 100% = signal with IL-6 EC80 alone; activation (% of control), % at 5.6 µM;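 active = activation above the screen-wide mean of compound activation plus 3 SD, cut at about 130% in these data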;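 also: 0% = background luminescence of wells with medium and substrate only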
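Material: STAT1-lacking human U3A cells, STAT3 luciferase reporter | Benchmarks: IL-6-only wells as 100% reference | Probe or stimulus: IL-6 (33 ng/mL) | Timing: Compound 1 h, then IL-6 6 h at 37 °C | Detection: Luminescence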
STAT1 act conf: confirmation of STAT1 signaling activators | shares compounds with STAT1 activator | NIH 3T3 STAT1-luciferase reporter, IFN-gamma potentiation, luminescence; 100% = IFN-gamma EC80 alone, no compound | activation (% of control), % at 5.7 µM | 1,200 tested, 97% active;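 active = activation above a set limit carried over from the earlier primary STAT1 screen, cut at about 140% in these data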;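 also: simple ratio to median IFN-gamma plus DMSO wells so 0% means no light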
NFkB act: activates NF-kappaB, counter-screen to STAT1 activators. shares compounds with STAT1 activator. HEK293T NF-kB luciferase reporter, TNF-alpha stimulated, luminescence; 100% = TNF-alpha with vehicle only. activation (% of control), % at 5.7 µM. 1,200 tested, 43% active. AID 1306;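 active = activation above the mean of solvent-only control wells plus 3 SD, set per campaign, cut at about 130% in these data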;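 also: TNF-alpha given at a submaximal dose yielding about 80% of full reporter signal; values are well signal over median control so 100% means no change and 0% no light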
STAT3 act STAT1c: human STAT3 activation in STAT1 activator counter-screen; shares compounds with STAT1 activator; AID 1316; 1,200 tested, 46% active; activation (% of control), % at 5.7 µM; U3A cells STAT3-luciferase reporter, IL-6, luminescence; cells lack STAT1; 100 = IL-6 alone, no compound effect;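 active = activation above the solvent-only control well mean plus 3 SD, set per plate batch, cut at about 110% in these data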;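 also: 0% = no luminescence and 100% = median IL-6 plus DMSO wells; higher means more STAT3 reporter activation so hits are non-selective activators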
* hit, by the source's call; nt = no result given.

SMILES	STAT1 activator	NF-kB neuron act	STAT3 inh	STAT1 inh	APP 5'UTR act	STAT3 activator	STAT1 act conf	NFkB act	STAT3 act STAT1c
O=c1c2ccccc2cnn1-c1ccc(Br)cc1	152*	6.4*	-34	-58	124	128	214*	142*	141*
Oc1[nH]c2ccccc2c1C=Nc1ccc2c(c1)OCCO2	187*	4.4*	37	-85	183*	70	346*	137*	106
Cc1ccc(NC(=O)Nc2ccc(Cl)cn2)cc1	172*	2.2	18	-80	99	94	171*	130	99
CC(C)Cn1c(=S)[nH]c2cc(Cl)ccc21	95	0.97	-1	5	15	101	nt	nt	nt
CC(=O)Nc1nc2ccc(-c3nc4ccccc4o3)cc2s1	167*	5.5*	12	-73	41	93	200*	135*	115*
O=C(/C=C/Nc1ccc(Nc2ccccc2)cc1)c1cccs1	162*	2.2	8	-70	98	103	166*	140*	108
COc1cc(/C=N/O)ccc1OCc1ccc(Cl)cc1	155*	8.4*	22	-59	191*	85	283*	148*	141*
C=CCNC(=S)NNC(=O)COc1ccc2cc(Br)ccc2c1	152*	3.4*	5	-58	66	99	152*	125	104
Cn1c(-c2ccc[nH]c2=O)nc2cc(Cl)ccc21	94	1.4	15	6	-3	90	nt	nt	nt
CCCCS/C(N)=N/N=C/c1ccccc1O	109	2.8	-14	-13	nt	112	nt	nt	nt
C(=C\c1ccccc1)/C=N/Nc1nc2ccccc2s1	158*	3	-32	-65	179*	130	238*	141*	129*
CC(=O)c1sc2nc(-c3cccs3)ccc2c1N	120	2	-5	-21	74	108	nt	nt	nt
Cn1c(/C=C/c2ccc([N+](=O)[O-])o2)nc2ccccc2c1=O	212*	1.4	12	-122	-37	93	121	134*	103
CC(=O)Nc1ccc(Oc2ccc(NC(C)=O)c(NC(C)=O)c2)cc1	105	1.3	-14	-5	-14	111	nt	nt	nt
CC1CN(C(=O)/C(C#N)=C2\N=C(NC(=O)c3ccccc3Cl)c3ccccc32)CC(C)O1 (centres undefined)	98	1.2	8	5	-2	92	nt	nt	nt
COc1cccc(CC2(CO)CCCN(Cc3sc(N4CCCC4)nc3Cl)C2)c1 (centres undefined)	101	0.75	1	-3	8	103	nt	nt	nt
O=C(CCc1nnc(C2CCCCC2)o1)N1CCN(c2ccccc2F)CC1	163*	2.6	-13	-73	85	116	172*	137*	117*
O=C(Nc1nccs1)c1ccc(-c2ccccc2Cl)o1	152*	2.7	-8	-58	156*	116	178*	136*	107
COC(=O)[C@@H]1CCCN1C(=O)CCc1nnc(CCc2c[nH]c3ccccc23)o1	100	1.7	-4	-1	-19	105	nt	nt	nt
Cc1ccc(-n2c(C)cc(C(=O)CSc3nnnn3C)c2C)cc1	162*	5.4*	21	-67	168*	84	201*	130	114*
COc1ccc(NC(=O)CC2(CC(=O)O)CCCC2)cn1	102	1	-3	-6	0	106	nt	nt	nt
CSCCCNC(=S)Nc1ccc(N2CCOCC2)cc1	111	1.1	-1	-14	7	104	nt	nt	nt
